KCNQ1 pot: potentiators or activators of human KCNQ1 potassium channel; B-score at 10 µM; AID 2648; P51787; CHO-K1 KCNQ1, thallium flux FluxOR fluorescence; hits give high values; 310,000 compounds, 0.35% hits;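 active = fluorescence ratio B-score, a plate-corrected score, at least three library SD, with initial intensity B-score within 5 SD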
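System: CHO-K1 cells stably expressing KCNQ1 / Medium: assay buffer for compound exposure, DMSO matched across wells / Reagent: thallium- and potassium-containing depolarizing buffer / Compound: one concentration, matched DMSO / Incubation: 20 min compound pretreatment at room temperature / Measured by: kinetic FluxOR fluorescence, 10 s baseline plus 110 s post-stimulus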
Kir21 inh: inhibitors of mouse Kir2.1 inward-rectifier potassium channel; HEK293-Kir2.1, FluxOR thallium flux fluorescence; hits give low values; AID 1672; B-score at 10 µM; 310,000 compounds, 0.85% hits;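 active = fluorescence ratio B-score at or below minus 3 SD of library scores, with starting-brightness B-score within 2 SD, cut at about -4.2 in these data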;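 note: channel flux triggered by added potassium and thallium sulfate stimulus; B-score of peak minus minimum fluorescence over baseline after thallium stimulus; more negative B-score means stronger Kir2.1 block with less thallium influx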
KCNK3 inh: human KCNK3 channel inhibition, primary screen | O14649 | CHO-KCNK3 thallium flux, FluxOR fluorescence; hits give low values | B-score at 10 µM | 340,000 compounds, 0.84% hits;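 active = B-score under library mean minus 4 SD, starting fluorescence ratio at most library mean plus 5 SD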;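 note: more negative B-score means stronger inhibition of thallium flux through KCNK3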
hERG protect: compounds protecting human hERG from proarrhythmic drug block | Q12809 | CHO-hERG, FluxOR thallium flux, dofetilide IC70 present | activation (rescue from dofetilide block), less the hit threshold, % at 10 µM | 310,000 compounds, 0.51% hits | AID 1511;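 active = activation above the mean of controls blocked by dofetilide plus 5 SD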;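 note: thallium influx through hERG after potassium depolarization seen as dye fluorescence rise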
KCNK9 inh: inhibitors of human KCNK9 two-pore domain potassium channel. 310,000 compounds, 1.2% hits. HEK293 KCNK9, FluxOR thallium flux fluorescence; hits give low values. AID 488922. B-score at 10 µM;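 active = ratio B-score over 3 SD below the library mean, with starting fluorescence within 5 SD of its mean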;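 note: negative B-score means less thallium flux so channel inhibition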
Target sequence (Q9NPC2 whole entry, looked up, the tested form may be a part): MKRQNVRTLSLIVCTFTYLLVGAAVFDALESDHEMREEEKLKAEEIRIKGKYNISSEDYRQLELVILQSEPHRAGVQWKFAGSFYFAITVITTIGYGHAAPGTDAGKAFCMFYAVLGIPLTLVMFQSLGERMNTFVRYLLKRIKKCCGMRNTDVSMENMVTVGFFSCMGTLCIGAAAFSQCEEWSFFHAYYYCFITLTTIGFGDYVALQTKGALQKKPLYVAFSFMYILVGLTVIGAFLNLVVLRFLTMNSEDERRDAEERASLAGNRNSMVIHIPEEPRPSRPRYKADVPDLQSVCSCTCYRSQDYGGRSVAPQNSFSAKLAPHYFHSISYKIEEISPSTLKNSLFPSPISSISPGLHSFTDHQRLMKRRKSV
KCNQ1 block: blocks the human KCNQ1 potassium channel | P51787 | B-score at 10 µM | 310,000 compounds, 1.3% hits | CHO-K1 KCNQ1, FluxOR thallium flux fluorescence; hits give high values;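 active = compounds whose thallium flux B-score, printed positive for inhibition, exceeds three library SD while starting fluorescence stays within three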;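 note: channel opened by potassium depolarization with thallium stimulus after 20 min compound exposure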
* marks the source's active call; other numbers are inactive results; i = inactive; . = no result given. The list is not random: actives were taken first. Their share in the collection is about 3.8%.

SMILES	KCNQ1 pot	Kir21 inh	KCNK3 inh	hERG protect	KCNK9 inh	KCNQ1 block
COc1ccccc1CCNC(=O)C(=O)NCC1OCCN1S(=O)(=O)c1cc(F)ccc1F (centres undefined)	i	0.11	i	-14.6	i	i
CC1=CC(C#N)(C#N)C(C#N)(C#N)C(c2ccccc2)N1 (centres undefined)	i	-0.36	.	-9.9	i	i
N#CCCN1CCN(C(=O)c2c(N)no[n+]2[O-])CC1	i	-0.96	i	-6.7	i	i
CN(C)/C(=N\S(=O)(=O)c1ccccc1)c1ccc(F)cc1	i	-2.19	i	-4.5	i	i
COc1ccc(C(C)=O)cc1CN1C(=O)NC(CC(C)C)C1=O (centres undefined)	i	-1.08	i	2.8	i	i
O=C(c1sc2ccccc2c1Cl)N1CCN(c2ncccn2)CC1	i	1.65	i	-8.2	i	i
C#CCOc1ccccc1CNC1CCN(Cc2ccccc2)CC1	i	-4.4*	i	-2.1	i	i
CCCn1nc(C(=O)Nc2cccc(S(=O)(=O)N(C)c3ccccc3)c2)c2ccccc2c1=O	.	.	-9.22*	.	.	.
COc1ccc(Nc2ccnc(Nc3ccc(OC)cc3)n2)cc1	i	-6.52*	i	-12.8	i	i
C=CCC(NCc1ccco1)c1ccc(OC)cc1OC (centres undefined)	i	-1.06	.	-3.9	i	i
Cc1ccc(S(=O)(=O)NCCNc2ccccc2[N+](=O)[O-])cc1	i	-4.28*	i	-5.7	i	i
CC(=O)NS(=O)(=O)c1ccc(NC(=S)NC(=O)C2CCC2)cc1	i	-0.83	i	-6.7	i	i
CC(=O)c1cccc(OCC(O)CNCCc2ccc(Cl)cc2)c1 (centres undefined)	i	-3.55	i	-2.2	i	i
O=C1CC(NS(=O)(=O)c2cccnc2)CN1c1ccc(Cl)cc1 (centres undefined)	i	1.44	i	-14.2	i	i
O=C(NC1CCCCC1)C(Cc1ccccc1)NS(=O)(=O)c1cccs1 (centres undefined)	i	-1	i	7.9*	i	i
COc1ccc(NC(=O)c2ccccc2-c2ccccc2C(=O)O)cc1	i	0.03	i	-2.3	i	i
COc1ccc(CN2CCCC(C(=O)c3cccc(C(F)(F)F)c3)C2)cc1O (centres undefined)	i	-12.2*	i	-22.6	i	i
CCCCn1c(-c2ccccc2)cnc1SCC(=O)NCCc1ccc(OC)c(OC)c1	i	-6.28*	i	-12.0	i	i
COc1ccc(OC)c(NC(=O)C(=O)NNC(=O)C23CC4CC(CC(C4)C2)C3)c1	10*	0.01	i	65.2*	i	i
Cc1ccc(C(=O)N2CCN=C2SCc2ccc([N+](=O)[O-])cc2)cc1C	i	-0.99	i	-5.6	i	i
CN(C)CCCN(C(=O)c1ccc(Br)s1)c1nc2cc3c(cc2s1)OCCO3	i	-7.83*	i	-18.8	i	i
CCN(Cc1ccccc1)S(=O)(=O)c1ccc(C(=O)N(CCCN(C)C)c2nc3cc4c(cc3s2)OCCO4)cc1	i	0.24	i	-29.1	i	7*
C/C(=N\N=C(/C)c1cccc(N)c1)c1cccc(N)c1	i	0.9	i	-3.6	i	i
O=C(CCl)N1CCN2C(=O)c3ccccc3C12c1ccc(Cl)cc1 (centres undefined)	i	-4.57*	i	-23.6	i	i
Cn1c(=O)c2[nH]c(CCCC(=O)O)nc2n(Cc2ccccc2)c1=S	i	0.02	i	-6.4	i	i
SMILES	KCNQ1 pot	Kir21 inh	KCNK3 inh	hERG protect	KCNK9 inh	KCNQ1 block
Cn1nc(-c2ccc(N3CCOCC3)c(NS(=O)(=O)c3ccc(Cl)cc3)c2)c2ccccc2c1=O	.	.	-10.1*	.	.	.
CCc1ccc(N(CC(=O)Nc2ccccc2C(=O)N2CCOCC2)S(C)(=O)=O)cc1	i	2.33	i	-10.3	i	i
N=c1ncn(Cc2ccccc2)c2nc(SCCOc3ccccc3)[nH]c12	9*	-1.63	i	-4.7	i	i
CCCCn1c(=O)c(CCC(=O)OCC(=O)NCc2ccc(OC)c(OC)c2)nc2ccccc21	i	-1.28	i	-3.7	i	i
CC(=O)c1cccc(NC(=O)/C(=C\c2cccnc2)NC(=O)c2ccco2)c1	i	-0.16	i	-5.9	i	i
COc1ccccc1NC(=O)C(=O)NNC(=O)COc1ccc2ccccc2c1	84*	1.7	i	55.6*	i	i
CC1CCC(C(C)C)C2=C1C(C#N)(C#N)C(C#N)(C#N)C(c1ccccc1)N2 (centres undefined)	i	-1.91	i	-18.2	i	7*
CC(C)(C)[C@H](N)C(=O)N[C@H]1CCC2C3CC=C4C[C@@H](O)CC[C@]4(C)C3CC[C@@]21C (some centres undefined)	.	.	i	.	.	.
CC1CCC(NC(=O)c2cc3ccccc3cc2O)CC1 (centres undefined)	.	.	-10.9*	.	.	.
CN(C)CCNC(=O)c1onc(CSc2ccc(F)cc2)c1C(=O)NCCN(C)C	i	0.7	i	-7.2	i	i
COc1ccc(S(=O)(=O)Cc2ccc(C(=O)N3CCN(c4cc(Cl)ccc4C)CC3)o2)cc1	i	-0.33	i	-5.1	i	6*
COC(=O)C1C(OC)=CC(=O)C2CCCCC21 (centres undefined)	.	.	i	.	.	.
Cc1cc[n+](CC(=O)Nc2cc(C(F)(F)F)ccc2Cl)cc1	i	-0.31	i	4.9*	i	i
Cc1ccc2nc(C)c3c(c2c1)N(c1ccc(F)cc1)CC3	i	-5.31*	i	-13.7	i	i
COc1ccccc1N1CCN(/N=C/c2cc(Br)ccc2F)CC1	i	0.01	i	-2.8	i	9*
Cc1ccc(C(OCCN(C)C)c2cccc(C(F)(F)F)c2)cc1 (centres undefined)	i	-5.15*	i	-7.8	i	i
O=C(CSc1nnnn1-c1ccc(Cl)cc1)NC1CCS(=O)(=O)C1 (centres undefined)	.	.	i	.	.	.
N#Cc1c(-n2cccc2/C=N/O)sc2c1CCCC2	i	-9.84*	i	-12.7	i	i
COc1ccc(OCC(=O)Nc2cc(OC)ccc2N2CCCCC2)cc1	i	1.27	i	-4.0	-7.89*	i
Cc1ccc(S(=O)(=O)Nc2cc(C)c(O)cc2C)cc1	i	-4.93*	i	-7.1	i	i
COc1ccc(Cl)cc1NC(=O)CN(C)C(=O)Cc1ccc(-c2ccccc2)cc1	.	.	i	.	.	.
COc1ccccc1OC(=O)Nc1ccc(Cl)cc1	i	1.2	i	-10.2	i	6*
CCOC(=O)CN1C(=O)N[C@@H](c2ccccc2)C(C(=O)OC)=C1C	.	.	i	.	.	.
Cc1noc(/C=C/c2ccco2)c1S(=O)(=O)N1CCC(C(=O)N2CCc3ccccc3C2)CC1	i	-0.65	i	-14.2	i	i
COC(=O)C1=C(C)N(Cc2ccccc2)C(=NCc2ccc(OC)cc2)N[C@H]1c1cccc(F)c1	i	-9.59*	i	-17.5	i	i
O=C(CN1C(=O)c2ccccc2C1=O)Nc1cccc(Cl)c1	i	-0.42	i	-10.2	i	i

Source: PubChem BioAssay (Johns Hopkins Ion Channel Center)
